Results on 1 compound are retold here after ChEMBL document CHEMBL4387708, “Enhancement of Benzothiazoles as Pteridine Reductase-1 Inhibitors for the Treatment of Trypanosomatidic Infections” (J Med Chem, 2019).

Data set [1] concerns the target T1, Pteridine reductase 1 (Leishmania major, UniProt Q01782).
T1 sequence (Q01782 whole entry): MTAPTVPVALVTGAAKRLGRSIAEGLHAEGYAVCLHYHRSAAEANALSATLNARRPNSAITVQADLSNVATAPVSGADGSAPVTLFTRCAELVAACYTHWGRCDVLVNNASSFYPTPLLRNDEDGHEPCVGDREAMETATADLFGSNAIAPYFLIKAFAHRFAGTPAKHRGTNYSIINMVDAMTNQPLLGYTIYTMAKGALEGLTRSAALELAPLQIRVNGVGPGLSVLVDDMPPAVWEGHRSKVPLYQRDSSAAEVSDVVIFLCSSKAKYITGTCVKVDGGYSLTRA
The data set is described as follows: Inhibition of Leishmania major pteridine reductase 1 using di-hydrobiopterine as substrate in presence of NADPH. As to conditions: read-out: IC50. In outline: (§1)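 Photometric PTR1 assay with NADPH and dihydrobiopterin substrate. H₄B formation is coupled non-enzymatically to cytochrome c reduction, read as signal increase at 550 nm.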

Data set [2] relates to Trypanosoma brucei. Put plainly: Growth inhibition of Trypanosoma brucei bloodstream forms measured after 72 hrs by resazurin-based fluorescence assay. It counts as organism-based. An outline of the steps: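 Mid-log bloodstream-form T. brucei were seeded at a final 5 x 10^3/mL in supplemented HMI-9 with serial compound dilutions. Cultures ran 72 h at 37 °C, 5% CO₂, then 4 h more after resazurin. Fluorescence was read at ex 540/em 620 nm, and EC₅₀ was fitted by non-linear regression.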
In general terms: The colour change of resazurin is a common sign of viable cells or microbes.

For data set [3], the system named is Trypanosoma brucei. The data set is described as follows: Growth inhibition of Trypanosoma brucei bloodstream forms at 10 uM measured after 72 hrs by resazurin-based fluorescence assay relative to control. Type of data set: organism-based. As to conditions: Trypanosoma brucei, read-out: GI.
A short description of data set [4]: Cmax in BALB/c mouse at 20 mg/kg, po co-formulated with hydroxypropyl-beta-cyclodextrin by LC-MS analysis. Type of data set: ADME, organism-based. Also noted: dose 20 mg/kg, route oral. As to conditions: in vivo. In outline:
(§2)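 Snapshot PK in healthy BALB/c mice. Free compound given in 8% DMSO at 1 mg/kg IV or 20 mg/kg per os; for the formulated arm it was solubilized with hydroxypropyl-β-cyclodextrin (50%) and given at 20 mg/kg per os. Plasma levels were quantified by LC-MS on a C18 column with triple-quadrupole ESI detection in positive ion mode.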

Data set [5] concerns the target T2, Cytochrome P450 1A2 (Homo sapiens, UniProt P05177).
T2 sequence (P05177 whole entry): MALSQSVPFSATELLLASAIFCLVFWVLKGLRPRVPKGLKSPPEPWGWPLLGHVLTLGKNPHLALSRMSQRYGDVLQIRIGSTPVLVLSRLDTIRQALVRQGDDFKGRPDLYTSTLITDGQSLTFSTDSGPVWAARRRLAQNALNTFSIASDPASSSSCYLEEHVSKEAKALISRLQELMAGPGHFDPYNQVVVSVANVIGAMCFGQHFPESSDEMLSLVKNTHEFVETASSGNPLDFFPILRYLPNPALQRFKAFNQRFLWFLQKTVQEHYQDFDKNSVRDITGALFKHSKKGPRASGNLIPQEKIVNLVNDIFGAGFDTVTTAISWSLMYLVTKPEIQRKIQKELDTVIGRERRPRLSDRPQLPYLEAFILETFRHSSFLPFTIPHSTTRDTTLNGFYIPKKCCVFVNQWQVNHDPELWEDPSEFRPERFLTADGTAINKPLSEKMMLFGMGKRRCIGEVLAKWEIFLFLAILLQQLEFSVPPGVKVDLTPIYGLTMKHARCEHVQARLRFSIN
Put plainly: Inhibition of human CYP1A2 expressed in baculovirus infected insect cells using beetle D-luciferin as substrate preincubated for 30 mins followed by NADPH addition and measured after 30 mins by CYP450-Glo assay.

A short description of data set [6]: Half-life in BALB/c mouse at 20 mg/kg, po co-formulated with hydroxypropyl-beta-cyclodextrin by LC-MS analysis. Type of data set: ADME, organism-based. The conditions noted are these: in vivo. An outline of the steps: as §2
The test system of data set [7] is Trypanosoma brucei brucei. The data set is described as follows: Antitrypanosomal activity against red-shifted luciferase expressing Trypanosoma brucei brucei GVR35 infected in BALB/c mouse assessed as reduction in parasite infection at 40 mg/kg, po administered twice a day as suspension in hydroxypropyl-beta-cyclodextrin solution by bioluminescence assay. Type of data set: functional, organism-based. In outline: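 T. b. brucei GVR35 (luciferase-expressing) was given IP to BALB/c mice as blood carrying 1 x 10⁵ parasites from a donor mouse at first-peak parasitemia; controls received PBS. Compound was given orally as a suspension in (2-hydroxypropyl)-β-cyclodextrin solution at 40 mg/kg twice daily. […] Parasite load was read by bioluminescence imaging after subcutaneous D-luciferin under isoflurane, as total flux per ROI.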

Data set [8] in a line: Cytotoxicity against human THP1 cells after 72 hrs by MTT assay. Type of data set: cell-based, THP-1. As to conditions: read-out: NOAEL. In general terms: Tetrazolium assays rely on reduction of a dye to a coloured formazan, in cell work by metabolically active cells.
The nature of data set [9]: Cytotoxicity against human U2OS cells assessed as reduction in cell number. It counts as cell-based.
Data set [10] can be described thus: Selectivity index ratio of GI50 for human U2OS cells to EC50 for growth inhibition of Trypanosoma brucei bloodstream forms. It counts as toxicity. As to conditions: read-out: Ratio GI50/EC50.
Data set [11] concerns CYP3A4. The data set is described as follows: Selectivity index ratio of IC50 for CYP3A4 (unknown origin) to EC50 for growth inhibition of Trypanosoma brucei bloodstream forms. Type of data set: toxicity. The conditions noted are these: read-out: Ratio IC50/EC50.
In data set [12] the test system is CYP2D6. Put plainly: Selectivity index ratio of IC50 for CYP2D6 (unknown origin) to EC50 for growth inhibition of Trypanosoma brucei bloodstream forms. Type of data set: toxicity. The conditions noted are these: read-out: Ratio IC50/EC50.
The nature of data set [13]: Half-life in BALB/c mouse at 20 mg/kg, po by LC-MS analysis. Type of data set: ADME, organism-based. The conditions noted are these: in vivo. In outline: as §2
Data set [14] in a line: Ratio of Cmax BALB/c mouse at 20 mg/kg, po co-formulated with hydroxypropyl-beta-cyclodextrin to EC50 for Trypanosoma brucei bloodstream forms. Type of data set: ADME, organism-based. As to conditions: in vivo.
Data set [15] has as its target T3, Pteridine reductase 1 (Leishmania major) (UniProt Q01782).
T3 sequence (whole entry): T1 sequence (Q01782 whole entry)
The data set is described as follows: Inhibition of Leishmania major pteridine reductase 1 at 50 uM using di-hydrobiopterine as substrate in presence of NADPH relative to control. An outline of the steps:
as §1

Data set [16] deals with CYP1A2. The data set is described as follows: Selectivity index ratio of IC50 for CYP1A2 (unknown origin) to EC50 for growth inhibition of Trypanosoma brucei bloodstream forms. It counts as toxicity. As to conditions: read-out: Ratio IC50/EC50.
Data set [17] relates to Leishmania infantum. The data set is described as follows: Growth inhibition of luciferase expressing Leishmania infantum axenic amastigotes infected in human THP1 cells at 10 uM measured after 72 hrs by steady-glo luminescence assay relative to control. Type of data set: organism-based. The conditions noted are these: leishmania infantum, 72 h, 10 µM.
In data set [18] the test system is CYP2C9. Put plainly: Selectivity index ratio of IC50 for CYP2C9 (unknown origin) to EC50 for growth inhibition of Trypanosoma brucei bloodstream forms. As to conditions: read-out: Ratio IC50/EC50. Type of data set: toxicity.
For data set [19], the system named is CYP2C19. Put plainly: Selectivity index ratio of IC50 for CYP2C19 (unknown origin) to EC50 for growth inhibition of Trypanosoma brucei bloodstream forms. It counts as toxicity. The conditions noted are these: read-out: Ratio IC50/EC50.
Data set [20] relates to Trypanosoma brucei. The data set is described as follows: Inhibition of N-terminal His-tagged Trypanosoma brucei pteridine reductase 1 at 50 uM using di-hydrobiopterine as substrate measured at 1 min interval for 50 mins in presence of NADPH relative to control. An outline of the steps: as §1
A short description of data set [21]: Cmax in BALB/c mouse at 20 mg/kg, po by LC-MS analysis. It counts as ADME, organism-based. Also noted: dose 20 mg/kg, route oral. The conditions noted are these: in vivo. An outline of the steps:
as §2

A short description of data set [22]: Selectivity index ratio of GI50 for human A549 cells to EC50 for growth inhibition of Trypanosoma brucei bloodstream forms. As to conditions: read-out: Ratio GI50/EC50. It counts as toxicity.
A short description of data set [23]: Mitochondrial toxicity in human 786-O cells measured after 6 hrs by MitoTracker Red chloromethyl-X-rosamine based assay. It counts as cell-based, 786-0.
The nature of data set [24]: AUC in BALB/c mouse at 20 mg/kg, po by LC-MS analysis. It counts as ADME, organism-based. The conditions noted are these: in vivo. In outline: as §2

The source made the active and inactive calls. A value given as a limit tells only on which side of the number the result lay.

For orientation: IC50 means the concentration that gives 50% inhibition. As a reminder, the EC50 is the midpoint of the concentration-response curve. Broadly, the Cmax is the highest concentration seen after dosing. A word on the half-life: it is the time needed for the level to fall by half in the phase considered. By GI50 is commonly meant the concentration at which growth is held to half of that of the control. For orientation: AUC means concentration integrated over time. Read a low AUC as low exposure. Turning to `Nc1nc2ccc(C(=O)NCc3ccccc3)cc2s1`, the IC50 in data set [1] is 61.3 µM; in data set [5] it was more than 25 µM. Moreover, it took 7 µM to reach a half-maximal effect in data set [2] (EC50). For the same compound, the inhibition at 10 µM in [3] is more than 60%. The Cmax was found to be 13 µM in [4] and 826 ng/mL in data set [21]. The results for the half-life in data set [6] and in [13] were 34.8 h and 43.5 h, respectively. Also, the outcome in data set [7] was inactive. Further, the MNTC at 72 h in data set [8] was more than 25 µM. In data set [9], the GI50 is more than 25 µM. The selectivity ratio in [10], in data set [11], in data set [12], in data set [16], in data set [18] and in [19] was more than 10 each time. The selectivity ratio in data set [22] was more than 10. The Ratio in data set [14] worked out at 1.9. For the same compound, the inhibition in data set [15] and in data set [20] was more than 60% throughout. For the same compound, the “growth inhibition (GI)” value in data set [17] was “Non-Toxic”. The IC50 at 6 h in [23] is more than 25 µM. This compound had an AUC in [24] of 4690 ng·h/mL.
